Results as given in ChEMBL document CHEMBL1255398, “In vitro activities of eight antifungal drugs against 55 clinical isolates of Fonsecaea spp” (2010).
Converted amounts (≈) assume the structure as drawn. Starred links: 1 amine or outer side, 2 acyl side, 3 side chain; linkers in the order of their positions; H or OH if unused. Positions of bridges follow the written chain, without caps; N, C: chain ends. Non-standard residues stand in square brackets, D forms with d. Residues, ends and D or L forms follow the SMILES beside them. *: point of attachment. pTerphenylCO(4''-OnC5H11) = CCCCCOc1ccc(-c2ccc(-c3ccc(C(=O)*)cc3)cc2)cc1; Orn(4R-OH,5R-OH) = O=C([C@H](C[C@@H](O)[C@@H](O)N[*:3])N[*:1])[*:2]; hTyr(3S-OH,4S-OH) = N[C@H](C(=O)O)[C@H](O)[C@@H](O)c1ccc(O)cc1; Pro(3S-OH,4S-Me) = C[C@H]1CN[C@H](C(=O)O)[C@H]1O; Hyp = O=C(O)[C@@H]1C[C@@H](O)CN1

Columns and labels:
Type in all cases: functional
[1] = system: Fonsecaea pedrosoi; assay: Antimicrobial activity against Fonsecaea pedrosoi isolates after 72 hrs by CLSI M38-A2 protocol method
How it was run: (§1)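 Broth microdilution per CLSI M38-A2. Isolates grown on potato dextrose agar at 35°C for up to 7 days. Inocula were scraped into saline with 0.05% Tween 40, settled 3 to 5 min, and adjusted at 530 nm to 68 to 71% transmission (1.5 × 104 to 4 × 10^4 CFU/ml). Incubated 72 h at 35°C and read visually against drug-free control: MIC at 100% or ≥50% inhibition depending on drug, MEC microscopically by compact hyphae.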

[2] = system: Fonsecaea; assay: Antimicrobial activity against Fonsecaea nubica isolates after 72 hrs by CLSI M38-A2 protocol method; how it was run: as §1
[3] = system: Fonsecaea monophora; assay: Antimicrobial activity against Fonsecaea monophora isolates after 72 hrs by CLSI M38-A2 protocol method; how it was run: as §1
[4] = system: Fonsecaea; assay: Antimicrobial activity against Fonsecaea isolates after 72 hrs by CLSI M38-A2 protocol method; how it was run: as §1

Compound | MIC50 [1] [µg/mL] | MIC90 [1] [µg/mL] | MIC50 [2] [µg/mL] | MIC90 [2] [µg/mL] | MIC50 [3] [µg/mL] | MIC90 [3] [µg/mL] | MIC50 [4] [µg/mL] | MIC90 [4] [µg/mL] | MIC [2] [µg/mL]
C[C@@H]1[C@H](O)[C@@H](C)/C=C/C=C/C=C/C=C/C=C/C=C/C=C/[C@H](O[C@@H]2O[C@H](C)[C@@H](O)[C@H](N)[C@@H]2O)C[C@@H]2O[C@](O)(C[C@@H](O)C[C@@H](O)[C@H](O)CC[C@@H](O)C[C@@H](O)CC(=O)O[C@H]1C)C[C@H](O)[C@H]2C(=O)O [AMPHOTERICIN B] | 1 (≈ 1.08 µM) | 2 (≈ 2.16 µM) | 1 (≈ 1.08 µM) | 2 (≈ 2.16 µM) | 1 (≈ 1.08 µM) | 2 (≈ 2.16 µM) | 1 (≈ 1.08 µM) | 2 (≈ 2.16 µM) | 
OC(Cn1cncn1)(Cn1cncn1)c1ccc(F)cc1F [FLUCONAZOLE] | 32 (≈ 104 µM) | 32 (≈ 104 µM) | 16 (≈ 52.2 µM) | 32 (≈ 104 µM) | 16 (≈ 52.2 µM) | 32 (≈ 104 µM) | 16 (≈ 52.2 µM) | 32 (≈ 104 µM) | 16 (≈ 52.2 µM)
C[C@@H](c1ncncc1F)[C@](O)(Cn1cncn1)c1ccc(F)cc1F [VORICONAZOLE] | 0.5 (≈ 1.43 µM) | 0.5 (≈ 1.43 µM) | 0.25 (≈ 0.716 µM) | 0.5 (≈ 1.43 µM) | 0.063 (≈ 0.18 µM) | 0.125 (≈ 0.358 µM) | 0.25 (≈ 0.716 µM) | 0.5 (≈ 1.43 µM) | 0.25 (≈ 0.716 µM)
CCC(C)n1ncn(-c2ccc(N3CCN(c4ccc(OCC5COC(Cn6cncn6)(c6ccc(Cl)cc6Cl)O5)cc4)CC3)cc2)c1=O (configuration not stated) [ITRACONAZOLE] | 0.063 (≈ 0.0893 µM) | 0.125 (≈ 0.177 µM) | 0.125 (≈ 0.177 µM) | 0.25 (≈ 0.354 µM) | 0.063 (≈ 0.0893 µM) | 0.125 (≈ 0.177 µM) | 0.063 (≈ 0.0893 µM) | 0.125 (≈ 0.177 µM) | 
CC[C@H](C)C[C@H](C)CCCCCCCCC(=O)N[C@H]1C[C@@H](O)[C@@H](NCCN)NC(=O)[C@@H]2[C@@H](O)CCN2C(=O)[C@H]([C@H](O)CCN)NC(=O)[C@H]([C@H](O)[C@@H](O)c2ccc(O)cc2)NC(=O)[C@@H]2C[C@@H](O)CN2C(=O)[C@H]([C@@H](C)O)NC1=O [CASPOFUNGIN] | 4 (≈ 3.66 µM) | 4 (≈ 3.66 µM) | 2 (≈ 1.83 µM) | 4 (≈ 3.66 µM) | 2 (≈ 1.83 µM) | 2 (≈ 1.83 µM) | 2 (≈ 1.83 µM) | 2 (≈ 1.83 µM) | 2 (≈ 1.83 µM)
CCCCCOc1ccc(-c2ccc(-c3ccc(C(=O)N[C@H]4C[C@@H](O)[C@@H](O)NC(=O)[C@@H]5[C@@H](O)[C@@H](C)CN5C(=O)[C@H]([C@@H](C)O)NC(=O)[C@H]([C@H](O)[C@@H](O)c5ccc(O)cc5)NC(=O)[C@@H]5C[C@@H](O)CN5C(=O)[C@H]([C@@H](C)O)NC4=O)cc3)cc2)cc1 [ANIDULAFUNGIN] ({pTerphenylCO(4''-OnC5H11)}-[Orn(4R-OH,5R-OH)]T[Hyp][hTyr(3S-OH,4S-OH)]T[Pro(3S-OH,4S-Me)]; lactam 1-C) | 8 (≈ 7.02 µM) | 8 (≈ 7.02 µM) | 2 (≈ 1.75 µM) | 8 (≈ 7.02 µM) | 4 (≈ 3.51 µM) | 8 (≈ 7.02 µM) |  |  | 2 (≈ 1.75 µM)
C[C@@H](c1nc(-c2ccc(C#N)cc2)cs1)[C@](O)(Cn1cncn1)c1cc(F)ccc1F [ISAVUCONAZOLE] | 0.25 (≈ 0.571 µM) | 0.25 (≈ 0.571 µM) | 0.125 (≈ 0.286 µM) | 0.5 (≈ 1.14 µM) | 0.125 (≈ 0.286 µM) | 0.25 (≈ 0.571 µM) | 0.25 (≈ 0.571 µM) | 0.25 (≈ 0.571 µM) | 
CC[C@@H]([C@H](C)O)n1ncn(-c2ccc(N3CCN(c4ccc(OC[C@@H]5CO[C@@](Cn6cncn6)(c6ccc(F)cc6F)C5)cc4)CC3)cc2)c1=O [POSACONAZOLE] | 0.063 (≈ 0.0899 µM) | 0.063 (≈ 0.0899 µM) | 0.031 (≈ 0.0442 µM) | 0.063 (≈ 0.0899 µM) | 0.031 (≈ 0.0442 µM) | 0.063 (≈ 0.0899 µM) | 0.031 (≈ 0.0442 µM) | 0.063 (≈ 0.0899 µM) | 0.031 (≈ 0.0442 µM)
